# Source: PMC9371723 (Proceedings of the National Academy of Sciences of the …, 2022)
# Legend:
# auxin-conjugating GH3s = conditions: competitive inhibitor; cited from earlier work
# [1] = system: Arabidopsis mutants tir1-1 afb2-1, axr1-3, sav3-2, yucQ; assay: Lateral root formation in auxin signaling and biosynthesis mutants; format: in vivo, Arabidopsis thaliana
# Procedure, shortened: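 Signalling and biosynthesis mutant seedlings, 4 d old, incubated with test compound for 3 more days. sav3-2 co-treated with 1 µM yucasinDF; yucQ co-treated with 1 µM kynurenine. Read-out was lateral root formation.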
# [2] = system: DII-VENUS fusion reporter protein; conditions: IAA application; cited from earlier work
# Physcomitrium patens = assay: Moss GH3::GUS reporter line phenotype; format: in vivo; conditions: 10 μM, 15 d
# Procedure, shortened: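 P. patens GH3::GUS reporter colonies cultured 15 d on BCDATG medium (0.8% agar) with or without 10 µM test compound and 10 µM IAA. GUS visualised histochemically with X-Gluc; ectopic leafy-like primordia scored.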
# [3] = system: Rice (Oryza sativa cv. Nipponbare) seedlings; assay: Rice seedling primary root and mesocotyl assays; format: in vivo
# Procedure, shortened: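 Rice cv. Nipponbare seeds sterilised 20 min in 6% hypochlorite, rinsed, then germinated 2 d in sterile water at 28 °C in the dark. Mesocotyl: seedlings submerged 5 d in water with chemicals. Root: seedlings grown on 0.6% water agar with chemicals (n = 11). Both at 25 °C, 18 h light/6 h dark.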
# [4] = system: AtGH3.3, IAA19, YUC6 expression; assay: qRT-PCR of auxin-related genes in Arabidopsis; format: in vivo; conditions: after 60 min of treatment
# Procedure, shortened: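 Seedlings from vertical GM plates moved to liquid GM for 24 h, then harvested at intervals (10–60 min) after test compound was added. SYBR qRT-PCR: 95 °C 20 s, then 40 cycles of 95 °C 3 s and 60 °C 30 s. ΔΔCt normalised to UBQ10; n = 4, Tukey HSD vs mock.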
# [5] = system: Arabidopsis thaliana seedlings; assay: Primary and lateral root growth of Arabidopsis seedlings; format: in vivo; conditions: IAA at 0.05 µM
# Procedure, shortened: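 Primary root: seedlings grown vertically 6–8 d at 24 °C, continuous light, on GM plates with test compound (5 µM estradiol added for inducible lines); length recorded from photographs. Lateral root: seedlings grown vertically 6 d, moved to horizontal GM plates (2 g/L gellan gum) with chemicals for 2 d at 24 °C; lateral roots counted and primary root length measured.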
# AtAFB5–IAA7 = AtAFB5–IAA7 (Arabidopsis thaliana, UniProt Q9LTX2); assay: SPR analysis of auxin-induced AFB5-IAA7 degron peptide interaction; format: binding
# AtTIR1–IAA7 peptide = AtTIR1–IAA7 peptide (Arabidopsis thaliana, UniProt Q570C0); assay: SPR analysis of auxin-induced TIR1-IAA7 degron peptide interaction; format: binding
# TAA1 = conditions: cited from earlier work
# YUC monooxygenase = YUC monooxygenase inhibitors; cited from earlier work
# AtGH3.11/JAR1 = conditions: cited from earlier work
# endogenous IAA = conditions: within 30 min; cited from earlier work
# Chain of AtAFB5–IAA7 (Q9LTX2 whole entry, other chains not shown): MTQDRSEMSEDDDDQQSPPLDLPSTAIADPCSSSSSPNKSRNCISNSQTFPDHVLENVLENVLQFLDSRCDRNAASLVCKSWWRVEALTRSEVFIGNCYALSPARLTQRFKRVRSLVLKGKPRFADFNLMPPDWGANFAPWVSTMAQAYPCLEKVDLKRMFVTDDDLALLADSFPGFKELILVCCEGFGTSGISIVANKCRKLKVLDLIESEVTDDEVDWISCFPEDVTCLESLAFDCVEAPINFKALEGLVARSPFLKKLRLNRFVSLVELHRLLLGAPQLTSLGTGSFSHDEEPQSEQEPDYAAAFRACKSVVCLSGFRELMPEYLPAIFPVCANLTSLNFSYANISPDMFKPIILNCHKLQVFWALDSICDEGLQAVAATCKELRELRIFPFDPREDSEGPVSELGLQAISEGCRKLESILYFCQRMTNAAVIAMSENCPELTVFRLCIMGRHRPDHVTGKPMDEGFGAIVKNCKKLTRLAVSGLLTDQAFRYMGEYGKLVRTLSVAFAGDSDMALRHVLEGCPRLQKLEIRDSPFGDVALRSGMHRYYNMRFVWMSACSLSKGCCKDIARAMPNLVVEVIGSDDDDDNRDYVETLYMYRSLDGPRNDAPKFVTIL
# Chain of AtAFB5–IAA7 (Q39255 whole entry partner, other chains not shown): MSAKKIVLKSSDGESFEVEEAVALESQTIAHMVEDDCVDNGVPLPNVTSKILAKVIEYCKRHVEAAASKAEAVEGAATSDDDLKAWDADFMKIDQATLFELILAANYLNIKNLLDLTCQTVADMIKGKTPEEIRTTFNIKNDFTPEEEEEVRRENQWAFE
# Chain of AtTIR1–IAA7 peptide (Q570C0 whole entry, other chains not shown): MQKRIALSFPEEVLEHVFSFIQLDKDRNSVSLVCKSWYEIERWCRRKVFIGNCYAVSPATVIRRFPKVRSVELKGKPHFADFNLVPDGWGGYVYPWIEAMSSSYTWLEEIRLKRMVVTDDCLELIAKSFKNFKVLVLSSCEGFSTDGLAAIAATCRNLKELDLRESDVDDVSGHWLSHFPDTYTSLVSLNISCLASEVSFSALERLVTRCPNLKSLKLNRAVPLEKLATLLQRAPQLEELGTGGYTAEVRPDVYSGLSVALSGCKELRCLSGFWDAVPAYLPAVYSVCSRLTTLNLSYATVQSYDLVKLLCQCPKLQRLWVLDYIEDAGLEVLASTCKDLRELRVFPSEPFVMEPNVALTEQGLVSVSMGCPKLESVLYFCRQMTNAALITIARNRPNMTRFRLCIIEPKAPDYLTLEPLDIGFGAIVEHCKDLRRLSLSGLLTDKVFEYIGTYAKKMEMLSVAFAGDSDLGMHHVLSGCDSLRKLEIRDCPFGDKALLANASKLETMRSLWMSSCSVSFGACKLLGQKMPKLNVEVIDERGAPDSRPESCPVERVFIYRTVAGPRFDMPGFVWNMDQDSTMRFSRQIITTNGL
# Chain of AtTIR1–IAA7 peptide (Q39255 whole entry partner, other chains not shown): as the sequence (Q39255 whole entry partner, other chains not shown) above
smiles,measurement,setting,value
"Nc1ncnc2c1ncn2[C@@H]1O[C@H](COP(=O)(O)OCCc2c[nH]c3ccccc23)[C@@H](O)[C@H]1O [AEIP, Adenosine-5-[2-(1H-indol-3-yl)ethyl]phosphate]",in vitro activity against auxin-conjugating GH3s,auxin-conjugating GH3s,micromolar range
"O=C(O)Cc1c[nH]c2ccccc12 [IAA, indole-3-acetic acid]",lateral root formation in sav3-2 and yuc Q mutants,[1]; auxin biosynthesis mutants,induced by IAA to a similar extent as WT plants
same,lateral root formation in tir1-1 afb2-1 and axr1-3 mutants,[1]; auxin signaling mutants,showed resistance
same,time to decomposition of DII-VENUS after application,[2],≤ 10 min
same,ectopic formation of leafy-like primordia,Physcomitrium patens,has not been induced
same,mesocotyl elongation in rice,[3]; aerial part of rice seedlings,promoted mesocotyl elongation
same,primary root elongation in rice,[3]; rice roots,suppressed primary root elongation
same,expression of auxin biosynthesis gene YUC6,[4],down-regulated
same,lateral root formation in WT roots,[5],promoted lateral root formation
same,effect on AFB5–IAA7 peptide association and dissociation,AtAFB5–IAA7,promotes interaction
same,effect on TIR1–IAA7 peptide association and dissociation,AtTIR1–IAA7 peptide,promotes interaction
Nc1ccccc1C(=O)C[C@H](N)C(=O)O [L-kynurenine],inhibition of TAA1,TAA1,competitively inhibit
OB(O)c1ccc(Oc2ccccc2)cc1 [PPBo],IAA production,YUC monooxygenase,block IAA production
COCCC(=O)N1C[C@@H]2C[C@H](C1)c1ccc(NC(=O)c3ccc(-c4ccccc4)cc3)c(=O)n1C2 [jarin-1],inhibition of AtGH3.11/JAR1,AtGH3.11/JAR1,selectively inhibits
S=c1nc(-c2ccc(Cl)cc2)[nH][nH]1 [yucasin],endogenous IAA level,endogenous IAA,decreased the endogenous IAA to almost basal level
